Compound activity (PubChem)
bovine MsrA act – bovine MsrA enzyme activators, primary screen, biochemical, absorbance, HTS. Methionine sulfoxide reductase A (Bos taurus). purified bovine MsrA, absorbance read-out. activation, % at 10.6 µM. actives 0.3% (n = 360,000). AID 602163, 2012; in the data active = activation above about 7.5%;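 also: 0% = vehicle and 100% = reference activator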
MsrA inhibitor – bovine MsrA enzyme inhibitors, primary screen, biochemical, absorbance, HTS. Methionine sulfoxide reductase A (Bos taurus). purified bovine MsrA, absorbance read-out. inhibition, % at 15.5 µM. actives 0.75% (n = 360,000). AID 651718, 2012; in the data active = inhibition above about 4.5%;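 also: 0% = vehicle wells with enzyme and 100% = reference inhibitor wells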
ASAP1 GAP inh – inhibitors of human ASAP1 ArfGAP activity, primary screen, biochemical, fluorescence polarization; ASAP1-stimulated ARF1 GTP hydrolysis, GDP FP detection; AID 624377, 2012; Arf-GAP with SH3 domain, ANK repeat and PH domain-containing protein 1 (Homo sapiens), …; inhibition, % at 16.5 µM; actives 0.19% (n = 360,000); in the data active = inhibition above about 25%;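 also: 0% = vehicle with enzyme and substrate and 100% = no enzyme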
ARFGAP1 inhibitor – inhibitors of rat ARFGAP1 GAP activity, primary screen, biochemical, fluorescence polarization, GDP tracer; ADP-ribosylation factor GTPase-activating protein 1 (Rattus norvegicus), Q62848; Arfgap1-stimulated ARF1 GTP hydrolysis, GDP FP detection; inhibition, % at 16.5 µM; actives 0.26% (n = 360,000); AID 651572, 2012;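 active = inhibition above a per-plate limit, mean inhibition of low control wells plus 3 SD, cut at about 25% in these data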;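 also: 0% = DMSO wells with enzyme and 100% = wells lacking Arfgap1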
Target sequence (Q62848 1-136 limits assumed): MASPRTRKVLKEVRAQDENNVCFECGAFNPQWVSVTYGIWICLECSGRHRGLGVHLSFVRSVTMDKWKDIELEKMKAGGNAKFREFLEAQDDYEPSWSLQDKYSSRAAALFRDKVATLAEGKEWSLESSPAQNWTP
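Material – truncated rat Arfgap1 GAP domain · Buffer or medium – HEPES-based buffer, pH 7.5 · Reagent – human ARF1(Δ1-17)-GTP substrate · Dosing – 16.5 µM single point, 1.26% DMSO · Schedule – GTP hydrolysis reaction 2 h at 25 °C · Technique – GDP detection by fluorescence polarization · Benchmarks – No-Arfgap1 wells (100%) versus DMSO full-reaction wells (0%) · Repeats – single replicate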
ARFGAP1 confirm – ARFGAP1 inhibitor hit confirmation, biochemical, fluorescence polarization, triplicate; shares compounds with ARFGAP1 inhibitor; ARFGAP1-stimulated ARF1 GTP hydrolysis, GDP tracer FP; inhibition, % at 16.5 µM; actives 30% (n = 890); AID 651608, 2012;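 active = average inhibition over triplicates above the hit cutoff set in the earlier primary screen, cut at about 25% in these data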;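 also: 0% = Arfgap1 plus ARF1-GTP with DMSO and 100% = wells lacking Arfgap1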
Target sequence (Q62848 whole entry, looked up): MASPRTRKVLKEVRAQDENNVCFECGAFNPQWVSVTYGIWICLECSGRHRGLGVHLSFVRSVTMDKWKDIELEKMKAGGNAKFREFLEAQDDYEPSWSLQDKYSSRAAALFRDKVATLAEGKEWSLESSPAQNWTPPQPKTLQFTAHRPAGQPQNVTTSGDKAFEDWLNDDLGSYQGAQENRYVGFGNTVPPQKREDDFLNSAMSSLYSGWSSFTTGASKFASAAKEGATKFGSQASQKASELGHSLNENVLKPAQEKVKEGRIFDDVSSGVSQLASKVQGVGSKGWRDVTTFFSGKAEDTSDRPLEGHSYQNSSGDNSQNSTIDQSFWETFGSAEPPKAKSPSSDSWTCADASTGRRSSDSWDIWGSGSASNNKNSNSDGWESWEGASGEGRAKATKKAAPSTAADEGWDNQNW
The depositor's hits bear a star; · = no result given; ! = repeats disagree. Sampled rows, rich in hits. Any-hit rate of the full collection: about 1.4%.

SMILES	bovine MsrA act	MsrA inhibitor	ASAP1 GAP inh	ARFGAP1 inhibitor	ARFGAP1 confirm
O=C(NNC1=Nc2ccccc2SC1)c1ccc(Cl)cc1	-11	0	10	0	·
O=C(Nc1ccc(NC(=S)NC(=O)c2ccco2)cc1)c1ccccc1	-4	1	12	7	·
COc1ccccc1Nc1c([N+](=O)[O-])cncc1[N+](=O)[O-]	-2	3	2	7	·
O=C(CSc1nc(=O)n2ccccc2n1)N1CCC(Cc2ccccc2)CC1	-1	1	-6	14	·
N#Cc1c(NC(=O)C2CC(c3c(F)cccc3Cl)=NO2)sc2c1CCC2 (configuration not stated)	-1	0	4	35*	56*
COc1cccc2c1SCc1ccccc1C2CC(N)=O (configuration not stated)	-1	1	21	31*	-4
O=C(OCC(=O)N1CCCC1)c1ccc(OC(F)(F)F)cc1	-11	0	20	25*	2
Cc1sc(NC(=O)CSc2nnc(COc3ccccc3)n2C)c(C#N)c1C	-1	-1	5	25*	11
CCNC(=O)NC(=O)C(C)Sc1nc2cc(C(=O)OC)ccc2c(=O)n1-c1ccccc1 (configuration not stated)	-4	-1	-1	27*	6
COC(=O)C1=C(C)N(C)C(=NCc2ccccc2)NC1c1ccc(F)cc1 (configuration not stated)	·	-1	-4	-7	·
O=C(NCc1ccccc1)c1cc(C2CCCCN2C(=O)OCCF)on1 (configuration not stated)	-1	-1	-13	25*	3
CC(N=Cc1c(O)c2ccccc2oc1=O)C(=O)O (configuration not stated)	-2	1	-3	2	·
CN(C)/C=C/C1=C([N+](=O)[O-])C(c2cccc([N+](=O)[O-])c2)NC(=O)N1 (configuration not stated)	2	0	-3	28*	4
COC(=O)c1cc(C)[nH]c2c(C)cc3nc4ccccc4c3c12	-2	0	-1	41*	14
O=C(O)/C=C/c1cn(-c2ccccc2)nc1-c1ccccc1	-2	0	13	1	·
COc1cc(CN2CCNC(=O)C2CC(=O)N(C)CCN2CCOCC2)cc(OC)c1 (configuration not stated)	-1	1	10	28*	-7
O=C(Nc1cccnc1Cl)c1cc2ccccc2o1	-1	0	0	-2	·
C=CCn1c(=NC(=O)c2cccs2)sc2cccc(OC)c21	-5	3	-1	31*	0
CCn1c(C)[n+](CCOCC[n+]2c(C)n(CC)c3cc(Cl)c(Cl)cc32)c2cc(Cl)c(Cl)cc21	-2	0	-18	-7	·
CCN(c1ccc(C)c(C)c1)S(=O)(=O)c1ccc2c(c1)CCN2C(=O)CCC(=O)O	-4	1	2	29*	-5
CCN(CC)C(=O)CN(c1cccc(C(F)(F)F)c1)S(C)(=O)=O	-11	1	7	31*	-6
Cc1nc(C)n(C(C)CNS(=O)(=O)c2ccc(Cl)cc2)n1 (configuration not stated)	0	-1	-6	-9	·
O=C1c2c(O)ccc(O)c2C(=O)c2c(NCCNCCO)ccc(NCCNCCO)c21	-2	1	21	25*!	56*
Nc1ccc2nc(-c3cccc(-c4nc5ccc(N)cc5[nH]4)c3)[nH]c2c1	-3	4.6*	8	60*	106*
CC(=O)N1CCC(N(CCN2CCOCC2)C(=S)Nc2ccccc2C)CC1	1	-1	-1	7	·
SMILES	bovine MsrA act	MsrA inhibitor	ASAP1 GAP inh	ARFGAP1 inhibitor	ARFGAP1 confirm
CN(C)/C=N/c1nc2nccc(-c3ccc(F)cc3)n2n1	-3	2	1	9	·
C=CCn1c2ccccc2c2nnc(SCCCn3c(=O)[nH]c4ccccc43)nc21	-1	2	-12	40*	5
COc1ccc(NC(=O)/C=C/c2ccc3c(c2)OCO3)cc1	-5	4	1	-4	·
CCCOc1ccccc1C(=O)N(Cc1cccc(Br)c1)C1CCS(=O)(=O)C1 (configuration not stated)	0	0	-1	-5	·
Cc1cc(NS(=O)(=O)c2ccc(NS(=O)(=O)c3ccc(Br)cc3)cc2)no1	-3	-1	0	27*	-4
Cn1c(=O)c2c(nc(SCc3cccnc3)n2Cc2ccccc2)n(C)c1=O	-1	0	-10	26*	6
Cc1ccc(C2(C)NC(=O)N(CC(=O)NC(=O)NC(C)C)C2=O)cc1 (configuration not stated)	-3	0	-12	30*	-6
O=C(COC(=O)C1CC1)Nc1ccc(S(=O)(=O)N2CCOCC2)cc1	-2	0	10	-8	·
COc1cc(/C=N/Nc2nc3ccccc3s2)ccc1OC(=O)c1ccccc1F	4	0	-1	25*	18
ON1C(c2ccc(Cl)cc2Cl)N(O)[C@H]2CCCC[C@H]21 (some centres not stated)	-3	0	2	5	·
CCC(C)(C(=O)NC1CCCCC1)N(C(=O)Cc1cccs1)c1ccccc1 (configuration not stated)	-3	-1	-6	-4	·
COC(=O)c1ccc(C(c2c(C)[nH][nH]c2=O)c2c(C)[nH][nH]c2=O)cc1	-3	0	3	2	·
CCOc1ccccc1N1CCN(CC(O)COC2CCCc3ccccc32)CC1 (configuration not stated)	0	0	7	3	·
N#CCCn1cc(/C=N/NC(N)=S)c(-c2ccc(-c3ccccc3)cc2)n1	-9	1	-3	27*	26*
CC1(C)COC(c2cc3c(cc2Br)OCO3)OC1	0	0	9	7	·
COc1ccc(N2CC(C(=O)Nc3ccc(S(=O)(=O)Nc4nccs4)cc3)CC2=O)c(OC)c1 (configuration not stated)	-4	1	2	25*	0
C[C@H](CO)N1C[C@H](C)[C@@H](CN(C)C(=O)Nc2ccc(C(F)(F)F)cc2)Oc2ccc(NC(=O)Nc3ccccc3)cc2C1=O	-3	-1	15	30*	12
CC[C@H](C)[C@H]1CNC(=S)N1CC1CCN(CCC(C)C)CC1	-3	0	-8	-5	·
O=[N+]([O-])c1ccc(O)c(C=Nc2cccc3ccccc23)c1	0	2	12	-8	·
COc1cc([N+](=O)[O-])ccc1NC(=O)COC(=O)c1ccc(NC(N)=O)cc1	-1	-1	14	29*	20
CCCCNc1nc2ccccc2n1CC(=O)N1CCc2ccccc2C1	1	0	6	47*	4
Cc1ccc(O)c(N/C=C/C(=O)c2ccc(F)cc2)c1	-1	2	-2	-1	·
Cc1cccc(-n2c(=S)[nH]c3sc4c(c3c2=O)CCc2ccccc2-4)c1	-7	2	20	5	·
